The text below walks through data of ChEMBL document CHEMBL2331121, “Design, synthesis, and pharmacological characterization of N- and O-substituted 5,6,7,8-tetrahydro-4H-isoxazolo[4,5-d]azepin-3-ol analogues: novel 5-HT(2A)/5-HT(2C) receptor agonists with pro-cognitive properties” (J Med Chem, 2013).

One assay is filed under the species Homo sapiens. As to the kind of experiment: Selectivity ratio of EC50 for human 5HT2A receptor to EC50 for M1 muscarinic receptor (unknown origin) by FLIPR assay.
For assay [1], the target named is T1, 5-hydroxytryptamine receptor 2A (Homo sapiens, UniProt P28223). In words: Ratio of EC50 for human 5HT2A receptor by calcium fiux-based fluorescence assay to EC50 for 5HT2A by IP1 accumulation-based TR-FRET assay. The format is functional. (In general: TR-FRET usually uses a lanthanide donor and a delayed reading to cut background.)
T1 sequence (P28223 whole entry, canonical isoform): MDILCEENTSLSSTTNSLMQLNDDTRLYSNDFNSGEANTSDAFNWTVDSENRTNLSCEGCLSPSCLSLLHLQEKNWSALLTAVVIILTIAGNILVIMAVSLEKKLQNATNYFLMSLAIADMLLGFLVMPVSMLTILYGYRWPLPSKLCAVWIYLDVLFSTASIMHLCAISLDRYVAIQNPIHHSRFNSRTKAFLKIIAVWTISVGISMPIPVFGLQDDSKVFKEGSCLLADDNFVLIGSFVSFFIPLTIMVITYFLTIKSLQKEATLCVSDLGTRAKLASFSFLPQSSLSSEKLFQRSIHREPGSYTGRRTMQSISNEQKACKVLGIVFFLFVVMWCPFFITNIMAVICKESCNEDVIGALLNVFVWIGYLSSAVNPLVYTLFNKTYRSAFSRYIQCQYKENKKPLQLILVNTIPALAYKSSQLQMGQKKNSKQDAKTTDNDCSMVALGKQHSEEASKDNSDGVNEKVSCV
Assay [2] concerns the target T1, 5-hydroxytryptamine receptor 2A. As to the kind of experiment: Agonist activity at human 5HT2A receptor expressed in HEK293 cells assessed as accumulation of IP1 incubated for 1 hr at 37 degC followed by 15 mins at RT by TR-FRET assay relative to 5HT. It is filed as functional, cell-based. In outline: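 Polyclonal HEK293 lines stably expressing human 5-HT2A (variant 1) or 5-HT2C (INI isoform), detached and suspended at 1 × 10⁷ cells/mL in HBSS with 20 mM HEPES, 1 mM CaCl₂, 1 mM MgCl₂, pH 7.4. Ligands in buffer with 40 mM LiCl. Incubated 1 h at 37 °C, then 15 min RT. IP1 read by HTRF 665/615 ratio. Triplicate, at least four times.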

Assay [3] addresses T2, 5-hydroxytryptamine receptor 2C (Homo sapiens) (UniProt P28335).
T2 sequence (whole entry): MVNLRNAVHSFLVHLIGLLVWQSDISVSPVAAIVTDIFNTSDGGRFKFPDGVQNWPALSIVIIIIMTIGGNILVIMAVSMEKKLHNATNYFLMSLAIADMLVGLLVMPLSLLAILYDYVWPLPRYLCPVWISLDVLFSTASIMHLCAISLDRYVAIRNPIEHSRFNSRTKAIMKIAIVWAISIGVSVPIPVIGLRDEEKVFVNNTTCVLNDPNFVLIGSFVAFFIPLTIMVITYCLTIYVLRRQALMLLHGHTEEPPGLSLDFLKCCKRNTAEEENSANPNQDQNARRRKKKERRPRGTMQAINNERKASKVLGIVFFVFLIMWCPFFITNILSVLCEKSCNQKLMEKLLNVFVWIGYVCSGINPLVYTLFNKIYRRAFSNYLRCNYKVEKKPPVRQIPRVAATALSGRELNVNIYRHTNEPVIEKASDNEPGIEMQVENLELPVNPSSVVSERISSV
As to the kind of experiment: Agonist activity at human 5HT2C receptor expressed in HEK293 cells assessed as induction of intracellular calcium release by fluorescence assay relative to 5HT. It is filed as functional, cell-based. In outline:
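Stable polyclonal 5-HT2A or 5-HT2C HEK293 cells seeded on poly-D-lysine plates (6 × 10⁴ cells/well). Next day loaded with Fluo-4/AM for 1 h at 37 °C in HBSS/20 mM HEPES/1 mM CaCl₂/1 mM MgCl₂/2.5 mM probenecid, pH 7.4. Fluorescence (485 ex/525 em) recorded before and up to 90 s after agonist. Response relative to 5-HT on the same plate. Duplicate, at least three times.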
A general note: Calcium assays in cells follow changes in intracellular calcium, usually with a dye or a luminescent sensor.

Assay [4] deals with Mus musculus. In words: Procognitive effect in C57BI/6J mouse assessed as time spent in familiar arm at 0.43 mg/kg, po administered 30 mins prior to acquisition trial measured after 24 hrs in presence of SB242084. The format is functional. In outline:
(§1)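 Male C57Bl/6J mice aged 8 weeks, two-trial place recognition Y-maze. 3 min acquisition with two arms open; 24 h ITI; 3 min retention with all three arms open. Drug given po 30 min before acquisition, vehicle 10% HP-βCD. SB242084 2.1 mg/kg co-administered where stated; doses as free base. Readouts are % distance, arm entries and time in each arm. Familiar arms pooled; one-way ANOVA.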

Assay [5] deals with Mus musculus. As to the kind of experiment: Procognitive effect in C57Bl/6J mouse assessed as time spent in novel arm at 0.43 mg/kg, po administered 30 mins prior to acquisition trial measured after 24 hrs in presence of SB242084. The format is functional. In outline:
as §1

Assay [6] has as its system Mus musculus. In words: Procognitive effect in C57Bl/6J mouse assessed as number of novel arm entry at 0.43 mg/kg, po administered 30 mins prior to acquisition trial measured after 24 hrs in presence of SB242084. The format is functional. In outline: as §1
Assay [7] has as its system Mus musculus. As to the kind of experiment: Procognitive effect in C57Bl/6J mouse assessed as distance traveled in the novel arm at 0.43 mg/kg, po administered 30 mins prior to acquisition trial measured after 24 hrs in presence of SB242084 (reference value: 37 +/-5.8%). It is filed as functional. In outline: as §1
Assay [8] relates to Mus musculus. In words: Procognitive effect in C57Bl/6J mouse assessed as number of familiar arm entry at 0.43 mg/kg, po administered 30 mins prior to acquisition trial measured after 24 hrs by Y-maze test. It is filed as functional. In outline:
as §1

The test system of assay [9] is Mus musculus. In words: Procognitive effect in C57Bl/6J mouse assessed as time spent in novel arm at 0.43 mg/kg, po administered 30 mins prior to acquisition trial measured after 24 hrs by Y-maze test. It is filed as functional. In outline:
as §1

Assay [10] has as its system Mus musculus. In words: Procognitive effect in C57Bl/6J mouse assessed as number of novel arm entries at 0.43 mg/kg, po administered 30 mins prior to acquisition trial measured after 24 hrs by Y-maze test. It is filed as functional. In outline:
as §1

The target in assay [11] is T3, 5-hydroxytryptamine receptor 2C (Rattus norvegicus) (UniProt P08909).
T3 sequence (whole entry): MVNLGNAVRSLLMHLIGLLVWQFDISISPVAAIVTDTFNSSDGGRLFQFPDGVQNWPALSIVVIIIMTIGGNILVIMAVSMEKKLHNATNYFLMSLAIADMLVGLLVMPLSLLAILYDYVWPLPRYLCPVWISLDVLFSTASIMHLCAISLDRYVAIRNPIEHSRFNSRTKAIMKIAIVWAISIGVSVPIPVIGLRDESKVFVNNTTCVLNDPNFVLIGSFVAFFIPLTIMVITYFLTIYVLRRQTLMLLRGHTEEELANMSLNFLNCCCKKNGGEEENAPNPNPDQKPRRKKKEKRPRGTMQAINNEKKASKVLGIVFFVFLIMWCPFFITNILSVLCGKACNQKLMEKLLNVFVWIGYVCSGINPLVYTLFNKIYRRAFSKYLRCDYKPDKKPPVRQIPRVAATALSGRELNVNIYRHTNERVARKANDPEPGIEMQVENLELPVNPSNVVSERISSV
As to the kind of experiment: Displacement of [125I]-N-(p-I-Bn)-THAZ from 5HT2C receptor in Sprague-Dawley rat midbrain membrane at 100 uM after 40 mins by autoradiography. It is filed as tissue-based. (In general: Loss of bound radioactivity is the signal in a displacement assay; it reports binding, not function.)

Assay [12] deals with T3, 5-hydroxytryptamine receptor 2C (Rattus norvegicus). In words: Displacement of [125I]-N-(p-I-Bn)-THAZ from 5HT2C receptor in Sprague-Dawley rat cortical membrane at 100 uM after 40 mins by autoradiography.
Assay [13] has as its target T1, 5-hydroxytryptamine receptor 2A. As to the kind of experiment: biochemical. It is filed as cell-based, tsA201. The following applies: read-out: Ki.
Assay [14] addresses T4, 5-hydroxytryptamine receptor 2C (Homo sapiens, UniProt P28335).
T4 sequence (P28335 whole entry): T2 sequence (whole entry)
In words: Agonist activity at human 5HT2C receptor expressed in HEK293 cells assessed as accumulation of IP1 incubated for 1 hr at 37 degC followed by 15 mins at RT by TR-FRET assay. The format is functional, cell-based.

The target of assay [15] is T1, 5-hydroxytryptamine receptor 2A. In words: Agonist activity at human 5HT2A receptor expressed in HEK293 cells assessed as induction of intracellular calcium release measured for 90 secs by fluorescence assay. It is filed as functional, cell-based. The following applies: read-out: EC50.

Activity calls are given as the source filed them. The rule behind the calls is not given here.

Usually Emax stands for the greatest response seen or fitted, relative to the assay's reference. One may read the Ki as a dissociation constant, usually derived from enzyme kinetics or from competition with a known ligand. Usually EC50 stands for the concentration that produces a half-maximal response.
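For Ki in this document: radioligand displacement of [3H]ketanserin on membranes of tsA201 cells expressing the receptor, incubated 1 hr, bound radioactivity read by scintillation counting.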

Regarding `O=c1c2c(on1Cc1ccccc1)CCNCC2`, the Ratio EC50 stood at 20 in the assay filed under Homo sapiens and 2 in assay [1]. Also, the maximal response (Emax) in assay [2] was determined as 95%; in assay [3] it was 90%. Further, the Activity is listed as 31.7% in the assay on Mus musculus [4]; 36.6% with Mus musculus [5]; 32.8% in the assay on Mus musculus [6]; 34.7% with Mus musculus [7]; 30.8% with Mus musculus [8]; 38.8% in the assay with Mus musculus [9]. Also, the Activity in the assay on Mus musculus [10] is 38.5%. Moreover, the result in assay [11] and in assay [12] was Active. In assay [13], the inhibitory constant (Ki) amounted to 8800 nM. For the same molecule, the EC50 in assay [14] was 1700 nM; in [15], 550 nM.
